Consider four molecules from ChEMBL document CHEMBL1151190, “Acetylated flavonoid glycosides potentiating NGF action from Scoparia dulcis” (2004).

In test [1] the test system is PC-12. Nature of the test: Increase of nerve growth factor-stimulated neurite growth in rat PC12D cells at 10 to 100 umol after 48 hrs. Format: functional, cell-based. The method in brief:
(§1)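 PC12D cells detached with 1 mmol EGTA in PBS for 30 min, seeded at 2 × 10^4 cells/well on poly-L-lysine. After 24 h, switched to medium with 1% fetal calf serum, 2% horse serum, NGF 2 ng/mL plus compound at 10, 30 or 100 µmol (DMSO stocks 50 mmol). Fixed after 48 h with 2% glutaraldehyde, 37 °C, 1 h.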

For test [2], the system named is PC-12. Nature of the test: Induction of neurite growth in rat PC12D cells at 100 umol after 48 hrs. Format: functional, cell-based. The method in brief:
(§2)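 No NGF was added. PC12D cells were detached with EGTA/PBS and plated on poly-L-lysine. After 24 h they went into medium with 1% fetal calf serum and 2% horse serum plus compound (DMSO stocks 50 mmol). Cells were fixed after 48 h in 2% glutaraldehyde. The percentage with processes ≥ cell-body diameter was scored by phase-contrast microscopy: 3 fields/well, 6 wells/sample.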

Test [3] relates to PC-12. Nature of the test: Increase of nerve growth factor-stimulated neurite growth in rat PC12D cells at 100 umol after 48 hrs. It is filed as functional. The method in brief:
as §1

Test [4] has as its system PC-12. Nature of the test: Induction of neurite growth in rat PC12D cells at 30 umol after 48 hrs. It is filed as functional, cell-based. The method in brief:
as §2

The test system of test [5] is PC-12. Nature of the test: Induction of neurite growth in rat PC12D cells at 10 umol after 48 hrs. Format: functional, cell-based. The method in brief: as §2

Molecules are shown by their SMILES. The source made the active and inactive calls. No cut-off for these calls is given here.

Consider `C=CCc1ccc(O[C@@H]2O[C@H](CO)[C@@H](O)[C@H](O)[C@H]2O)c(OC)c1`, for which the outcome in test [1] was inactive.

As for `CC(=O)O[C@@H]1[C@@H](O)[C@H](C)O[C@@H](OC[C@H]2O[C@@H](Oc3cc(O)c4c(=O)cc(-c5ccc(O)cc5)oc4c3)[C@H](O)[C@@H](O)[C@@H]2O)[C@@H]1OC(C)=O`, the outcome in test [2], in test [4] and in test [5] was inactive. Also, the Activity in test [3] amounted to 14.9%.

Consider `CC(=O)O[C@@H]1[C@@H](O)[C@H](C)O[C@@H](OC[C@H]2O[C@@H](Oc3cc(O)c4c(=O)cc(-c5ccc(O)cc5)oc4c3)[C@H](O)[C@@H](O)[C@@H]2O)[C@@H]1O`, for which the result in test [2], in test [4] and in test [5] was inactive. In addition, the Activity in test [3] is listed as 16.1%.

Consider `CC(=O)O[C@@H]1[C@@H](O)[C@H](C)O[C@@H](OC[C@H]2O[C@@H](Oc3cc4oc(-c5ccc(O)cc5)cc(=O)c4c(O)c3O)[C@H](O)[C@@H](O)[C@@H]2O)[C@@H]1OC(C)=O`, for which the outcome in test [1] was inactive.
